For assay [1], the target named is Delta-type opioid receptor (Rattus norvegicus, UniProt P33533). Description: Opioid receptor delta 1 binding affinity by displacement of radioligand [3H][D-Pen]-enkephalin (DPDPE) from rat brain membrane synaptosomes. In kind it is subcellular.
The target of assay [2] is Mu-type opioid receptor (Rattus norvegicus, UniProt P33535). As to the kind of experiment: Opioid receptor mu 1 binding affinity by displacement of radioligand [3H][DAla,MePhe,Gly-ol]enkephalin (DAGO) from rat brain membrane synaptosomes. In kind it is subcellular. In short, it runs like this:
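Rat brain (male Sprague–Dawley) P2 synaptosomes, preincubated to remove endogenous opioids and washed. Incubated 120 min at 22 °C, 1.6 mg protein, in duplicate, with 0.62 nM [3H]DPDPE (δ) or 0.68 nM [3H]DAGO (μ). Nonspecific binding with 1–2 μM unlabelled ligand. Filtration, scintillation counting. Five to seven concentrations. Ki from IC50 by Cheng–Prusoff, mean ± SE, n = 3–9.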

The species named for assay [3] is Cavia porcellus. As to the kind of experiment: Bioactivity in vitro in guinea pig ileum (GPI) isolated organ preparation. The format is functional. In short, it runs like this: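 Guinea pig ileum segment (2–3 cm) in 20 mL bath with 70 μM hexamethonium and 0.125 μM mepyramine, 95% O2/5% CO2, 36 °C. Transmural stimulation 0.5 ms pulses at 0.1 Hz, 1.5× maximal-twitch voltage. 1 g load, 45 min equilibration, isotonic recording. Dose–response curves run against a reference agonist. Means of six experiments.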

The species named for assay [4] is Oryctolagus cuniculus. As to the kind of experiment: Bioactivity in vitro in rabbit jejunum (RJ) isolated organ preparation. The format is functional. In short, it runs like this:
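Rabbit jejunum on isotonic transducer under 1 g load, equilibrated 45 min while recording spontaneous activity without washing. Dose–response curves run against a reference agonist. At least four jejunum preparations, each from a different rabbit. Means of six experiments.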

pIC50, pKi: −log10 of the molar value.

Usually pKi stands for the Ki on a negative log10 scale, so that one unit is a factor of ten. Low values mean a large Ki, high ones a small Ki. As usually defined, the pIC50 is −log10 of the IC50, conventionally taken in molar units. Read a low pIC50 as a large IC50.

Sequence of Mu-type opioid receptor (P33535 whole entry): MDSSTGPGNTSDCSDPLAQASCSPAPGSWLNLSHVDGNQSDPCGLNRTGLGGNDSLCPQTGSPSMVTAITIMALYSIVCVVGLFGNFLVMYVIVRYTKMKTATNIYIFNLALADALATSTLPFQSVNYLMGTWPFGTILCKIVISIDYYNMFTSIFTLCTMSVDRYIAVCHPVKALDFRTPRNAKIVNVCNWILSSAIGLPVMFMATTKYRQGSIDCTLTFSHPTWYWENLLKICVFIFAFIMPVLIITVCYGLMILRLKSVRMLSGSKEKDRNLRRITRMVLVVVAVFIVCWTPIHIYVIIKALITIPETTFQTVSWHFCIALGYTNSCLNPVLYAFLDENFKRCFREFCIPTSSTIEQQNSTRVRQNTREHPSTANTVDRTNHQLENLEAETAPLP
Sequence of Delta-type opioid receptor (P33533 whole entry): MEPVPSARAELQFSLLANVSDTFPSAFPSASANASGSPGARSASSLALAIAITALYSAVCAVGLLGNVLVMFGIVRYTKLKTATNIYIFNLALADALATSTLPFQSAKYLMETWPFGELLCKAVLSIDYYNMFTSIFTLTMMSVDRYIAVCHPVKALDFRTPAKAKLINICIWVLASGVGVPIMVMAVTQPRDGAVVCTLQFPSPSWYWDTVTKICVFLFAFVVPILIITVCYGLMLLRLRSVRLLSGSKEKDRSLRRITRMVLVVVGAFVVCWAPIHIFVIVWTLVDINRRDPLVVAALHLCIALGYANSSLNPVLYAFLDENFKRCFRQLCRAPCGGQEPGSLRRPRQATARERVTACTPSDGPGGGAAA

For the molecule `C[C@H](O[C@H]1O[C@@H](CO)[C@H](O)[C@@H](O)[C@@H]1O)[C@H](NC(=O)[C@@H]1CCCN1C(=O)[C@H](Cc1ccc(O)cc1)NC(=O)CNC(=O)[C@H](Cc1ccccc1)NC(=O)[C@@H](C)NC(=O)[C@@H](N)Cc1ccc(O)cc1)C(=O)NCC(N)=O`, the pKi was 7.17 in assay [1] and 9.54 in assay [2]. This molecule also gave a pIC50 in assay [3] of 8.51.

Take `CC(=O)OC[C@@H]1O[C@H](O[C@@H](C)[C@H](NC(=O)[C@@H](NC(=O)[C@@H](NC(=O)[C@H](CC(=O)O)NC(=O)[C@H](Cc2ccccc2)NC(=O)[C@@H](C)NC(=O)[C@@H](N)Cc2ccc(O)cc2)C(C)C)C(C)C)C(=O)NCC(N)=O)[C@@H](OC(C)=O)[C@H](OC(C)=O)[C@H]1OC(C)=O`: the results for the pKi in assay [1] and in assay [2] were 8.89 and 6.20, respectively. Further, the pIC50 in assay [4] was 6.05.

Regarding `CC(=O)OC[C@@H]1O[C@H](O[C@H](C)[C@H](NC(=O)[C@@H]2CCCN2C(=O)[C@H](Cc2ccc(O)cc2)NC(=O)CNC(=O)[C@H](Cc2ccccc2)NC(=O)[C@@H](C)NC(=O)[C@@H](N)Cc2ccc(O)cc2)C(=O)NCC(N)=O)[C@@H](OC(C)=O)[C@H](OC(C)=O)[C@H]1OC(C)=O`, the values for the pKi in assay [1] and in assay [2] were 7.06 and 9.34, respectively. In assay [3], this molecule had a pIC50 of 7.66.

`CC(C)[C@H](NC(=O)[C@H](CC(=O)O)NC(=O)[C@H](Cc1ccccc1)NC(=O)[C@@H](C)NC(=O)[C@@H](N)Cc1ccc(O)cc1)C(=O)N[C@H](C(=O)N[C@H](C(=O)NCC(N)=O)[C@@H](C)O[C@H]1O[C@H](CO)[C@@H](O)[C@H](O)[C@H]1O)C(C)C`: the values for the pKi in assay [1] and in assay [2] were 8.81 and 6.24, respectively. The molecule also showed a pIC50 in assay [4] of 6.00.

Take `C[C@@H](NC(=O)[C@@H](N)Cc1ccc(O)cc1)C(=O)N[C@@H](Cc1ccccc1)C(=O)N[C@H](C(=O)N[C@@H](Cc1ccc(O)cc1)C(=O)N1CCC[C@H]1C(=O)N[C@@H](CO)C(N)=O)[C@@H](C)O[C@H]1O[C@H](CO)[C@@H](O)[C@H](O)[C@H]1O`: the pKi in assay [1] is 5.75; in assay [2], 5.77. Also, the pIC50 in assay [3] is 5.47.

In the case of `CC(=O)OC[C@H]1O[C@H](O[C@H](C)[C@H](NC(=O)[C@H](Cc2ccccc2)NC(=O)[C@@H](C)NC(=O)[C@@H](N)Cc2ccc(O)cc2)C(=O)N[C@H](C(=O)N[C@H](C(=O)NCC(N)=O)C(C)C)C(C)C)[C@H](OC(C)=O)[C@@H](OC(C)=O)[C@@H]1OC(C)=O`, the pKi in assay [1] was 5.68; in assay [2], 5.82. The molecule also had a pIC50 in assay [4] of less than 5.40.

On to `CC(C)[C@H](NC(=O)[C@@H](NC(=O)[C@@H](NC(=O)[C@H](Cc1ccccc1)NC(=O)[C@@H](C)NC(=O)[C@@H](N)Cc1ccc(O)cc1)[C@@H](C)O[C@H]1O[C@H](CO)[C@@H](O)[C@@H](O)[C@H]1O)C(C)C)C(=O)NCC(N)=O`, for which the pKi in assay [1] was 5.02; in assay [2] it was 5.70. This molecule had a pIC50 in assay [4] of less than 5.40.

In the case of `CC(=O)OC[C@H]1O[C@H](O[C@H](C)[C@H](NC(=O)[C@H](Cc2ccccc2)NC(=O)[C@@H](C)NC(=O)[C@@H](N)Cc2ccc(O)cc2)C(=O)N[C@@H](Cc2ccc(O)cc2)C(=O)N2CCC[C@H]2C(=O)N[C@@H](CO)C(N)=O)[C@H](OC(C)=O)[C@H](OC(C)=O)[C@H]1OC(C)=O`, the pKi was 4.65 in assay [1] and 5.36 in assay [2]. In assay [3], this molecule had a pIC50 of less than 5.40.

In assay [4], `CC(C)[C@H](NC(=O)[C@H](CC(=O)O)NC(=O)[C@H](Cc1ccccc1)NC(=O)[C@@H](C)NC(=O)[C@@H](N)Cc1ccc(O)cc1)C(=O)N[C@H](C(=O)NCC(N)=O)C(C)C` [DELTORPHIN C] had a pIC50 of 6.29.

Consider `C[C@@H](NC(=O)[C@@H](N)Cc1ccc(O)cc1)C(=O)N[C@@H](Cc1ccccc1)C(=O)NCC(=O)N[C@@H](Cc1ccc(O)cc1)C(=O)N1CCC[C@H]1C(=O)N[C@@H](CO)C(N)=O` [DERMORPHIN], for which the pKi in assay [2] was 9.55. This molecule gave a pIC50 in assay [3] of 8.68.

The values are drawn from ChEMBL document CHEMBL1130328, “Synthesis and pharmacological activity of deltorphin and dermorphin-related glycopeptides” (J Med Chem, 1997).
